Results published in ChEMBL document CHEMBL5712073, “DNA methylation in small cell lung cancer defines distinct disease subtypes and correlates with high expression of EZH2” (Oncogene, 2015).
Activity calls are given as the source filed them. The calls are words filed in the database; no cut-off is given here.

Tests used:
[1] = Toxicity in athymic nude mouse xenografted with human PDX LX92 cells assessed as tolerability at 100 mg/kg, bid measured upto 42 days; assay type: organism-based; settings: in vivo, 1008 h, time < 42 day
How it was run: (§1)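 Subcutaneous right-flank xenograft of 5×10^6 viable cells in 1:1 HBSS:matrigel; mice randomized at ~150 mm3. Vehicle 0.5% NaCMC with 0.1% Tween-80 in water; dosing Mon-Fri. Tumor volumes and body weights measured twice weekly.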

PDX LX92 [2] = test: Antitumor activity against human PDX LX92 cells xenografted in athymic nude mouse assessed as reduction of H3K27me2 level at 100 mg/kg, bid measured upto 42 days by Westernblot analysis; assay type: functional, organism-based; settings: time <= 42.0 day
How it was run: (§2)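 Mice implanted subcutaneously in the right hind flank with 5×10^6 viable cells in 1:1 HBSS:matrigel; randomized at ~150 mm3 tumor volume. Drug formulated in 0.5% NaCMC with 0.1% Tween-80 in water, dosed BID (10AM/4PM), Mon-Fri. Tumors harvested 2 h after final dose for Western blot.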

PDX LX92 [3] = test: Antitumor activity against human PDX LX92 cells xenografted in athymic nude mouse assessed as reduction of H3K27me3 level at 100 mg/kg, bid measured upto 42 days by Westernblot analysis; assay type: functional, organism-based; settings: time <= 42.0 day; how it was run: as §2
PDX LX92 [4] = test: Antitumor activity against human PDX LX92 cells xenografted in athymic nude mouse assessed as reduction of EZH1 level at 100 mg/kg, bid measured upto 42 days by Westernblot analysis; assay type: functional, organism-based; settings: time <= 42.0 day; how it was run: as §2
[5] = Toxicity in athymic nude mouse xenografted with human PDX LX92 cells assessed as tolerability at 100 mg/kg, qd measured upto 42 days; assay type: organism-based; settings: in vivo, 1008 h, time < 42 day; how it was run: as §1
PDX LX92 [6] = test: Antitumor activity against human PDX LX92 cells xenografted in athymic nude mouse assessed as reduction of EZH2 level at 100 mg/kg, bid measured upto 42 days by Westernblot analysis; assay type: functional, organism-based; settings: time <= 42.0 day; how it was run: as §2
PDX LX92 [7] = test: Antiproliferative activity against human PDX LX92 cells assessed as resazurin conversion measured upto 7 days by alamar blue based assay; assay type: functional, cell-based; settings: time <= 7.0 day
How it was run: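 LX92 PDX dissociated, filtered through 70 µm mesh, washed, red cells lysed; ~1×10^6 viable cells cultured in DMEM:F12 with EGM-2 growth factors. About 72 h after dissociation, seeded 5,000 cells/well; compound added daily at 1 µM final, DMSO vehicle. Viability read by resazurin conversion over time for 7 days; 2-way ANOVA with Dunnett adjustment.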

[8] = biological target: Histone-lysine N-methyltransferase EZH2 (Homo sapiens) (UniProt Q15910); test: Inhibition of EZH2 in human PDX LX92 cells assessed as decrease in H3K27me3 level after 7 days by Westernblot analysis; assay type: cell-based; settings: time 7.0 day
How it was run: (§3)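 Ex vivo LX92 cultures (dissociated PDX cells in DMEM:F12 plus EGM-2 growth factors, 5,000 cells/well) given EZH2 inhibitor daily at 1 µM final, DMSO vehicle. Day 7 lysates probed by Western blot for EZH1, EZH2, H3K27me2 and H3K27me3.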

[9] = biological target: Histone-lysine N-methyltransferase EZH2 (Homo sapiens) (UniProt Q15910); test: Inhibition of EZH2 in human PDX LX92 cells assessed as decrease in H3K27me2 level after 7 days by Westernblot analysis; assay type: cell-based; settings: time 7.0 day; how it was run: as §3

Chain of Histone-lysine N-methyltransferase EZH2 (Homo sapiens) (Q15910 whole entry, looked up): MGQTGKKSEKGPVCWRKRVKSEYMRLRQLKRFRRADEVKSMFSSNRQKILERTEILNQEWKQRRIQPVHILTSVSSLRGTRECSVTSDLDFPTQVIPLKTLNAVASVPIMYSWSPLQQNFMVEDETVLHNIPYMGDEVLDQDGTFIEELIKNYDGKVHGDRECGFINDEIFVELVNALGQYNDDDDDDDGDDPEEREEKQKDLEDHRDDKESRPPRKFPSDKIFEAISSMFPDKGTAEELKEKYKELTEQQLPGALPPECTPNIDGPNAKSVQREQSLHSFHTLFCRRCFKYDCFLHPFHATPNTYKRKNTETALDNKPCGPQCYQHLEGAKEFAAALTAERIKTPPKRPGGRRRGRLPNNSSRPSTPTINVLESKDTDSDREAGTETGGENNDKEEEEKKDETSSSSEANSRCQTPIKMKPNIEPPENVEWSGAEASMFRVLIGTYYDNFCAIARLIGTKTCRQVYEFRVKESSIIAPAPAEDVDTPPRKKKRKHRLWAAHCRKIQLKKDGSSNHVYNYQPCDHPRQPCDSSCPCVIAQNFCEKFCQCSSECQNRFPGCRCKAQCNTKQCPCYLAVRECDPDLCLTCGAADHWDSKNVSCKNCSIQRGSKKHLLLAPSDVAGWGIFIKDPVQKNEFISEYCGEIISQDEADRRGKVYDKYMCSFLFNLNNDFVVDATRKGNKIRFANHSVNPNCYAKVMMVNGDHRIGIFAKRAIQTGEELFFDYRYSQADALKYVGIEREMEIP

SMILES	Activity [1]	Activity (PDX LX92 [2])	Activity (PDX LX92 [3])	Activity (PDX LX92 [4])	Activity [5]	Activity (PDX LX92 [6])	Activity (PDX LX92 [7])	inhibition [8]	inhibition [9]
CCN(c1cc(-c2ccc(CN3CCOCC3)cc2)cc(C(=O)NCc2c(C)cc(C)[nH]c2=O)c1C)C1CCOCC1 [TAZEMETOSTAT]	Non-Toxic	Active	Active	Active	Non-Toxic	Active			
CCCc1cc(C)[nH]c(=O)c1CNC(=O)c1cc(-c2ccc(N3CCN(C(C)C)CC3)nc2)cc2c1cnn2C(C)C							Active	Active	
Cc1cc(C)c(CNC(=O)c2cc(-c3ccc(CN4CCOCC4)cc3)cc3c2cnn3C2CCCC2)c(=O)[nH]1							Active	Active	Active
CCCc1cc(C)[nH]c(=O)c1CNC(=O)c1cc(-c2ccnc(N3CCN(C)CC3)c2)cc2c1cnn2C(C)C							Active	Active	
